An excerpt weighted towards active compounds, which were near 2% of everything screened.
Neddyl block = inhibitors of cullin neddylation, primary screen, biochemical, TR-FRET, uHTS, NAE and Ubc12; NEDD8-conjugating enzyme Ubc12 (Homo sapiens) + NEDD8-activating enzyme E1 regulatory …; 360,000 tested, 0.58% active; calls only at 25 µM; in the data active means inhibition above about 36%
NR2E3 ag-1 = NR2E3 agonists in two-hybrid cells, primary screen, cell-based, luminescence, CHO-S, Gal4-NCOR/VP16-NR2E3; 360,000 tested, 0.35% active; Photoreceptor-specific nuclear receptor (Homo sapiens), Q9Y5X4; inhibition of corepressor binding, % at 3.98 µM; luciferase;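 active means inhibition above the mean of all tested compounds plus 3 SD, cut at about 70% in these data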;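 further: 0% = DMSO with NR2E3 transfected cells and 100% = cells lacking NR2E3 construct; higher means lower luciferase signal from less NR2E3 corepressor binding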
Target sequence (Q9Y5X4 whole entry, looked up, the tested form may be a part): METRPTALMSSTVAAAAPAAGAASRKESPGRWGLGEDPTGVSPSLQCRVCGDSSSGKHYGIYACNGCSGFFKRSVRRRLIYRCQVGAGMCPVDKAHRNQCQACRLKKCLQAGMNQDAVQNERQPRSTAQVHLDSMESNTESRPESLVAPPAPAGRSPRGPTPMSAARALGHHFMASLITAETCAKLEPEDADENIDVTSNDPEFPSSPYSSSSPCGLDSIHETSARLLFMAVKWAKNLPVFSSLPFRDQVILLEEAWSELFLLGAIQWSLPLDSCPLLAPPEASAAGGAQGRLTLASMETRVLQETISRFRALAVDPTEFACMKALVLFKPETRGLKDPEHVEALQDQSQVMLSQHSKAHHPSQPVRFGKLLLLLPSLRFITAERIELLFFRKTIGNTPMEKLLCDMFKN
PG9 binder = binders of HIV-1 gp120 antibody PG9, primary screen, biochemical, TR-FRET; HIV-1 gp120 / PG9 antibody interaction; TR-FRET gp120-PG9 antibody binding; inhibition, % at 6.7 µM; 360,000 tested, 0.43% active; AID 624416, 2012; in the data active means inhibition above about 8.5%
NR2E3 ag-2 = inhibitors of NR2E3-RetCOR corepressor binding, primary screen, NR2E3 agonist project, biochemical, TR-FRET, GST-NR2E3, biotin-RetCOR | Photoreceptor-specific nuclear receptor (Homo sapiens), Q9Y5X4 | 1536-well | inhibition of corepressor binding, % at 4.78 µM | 320,000 tested, 0.12% active;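 active means percent inhibition above the cutoff of mean plus 3 SD of all tested compounds, set per screening campaign, cut at about 20% in these data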;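 further: 0% = DMSO wells and 100% = biotin wells as full block of FRET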
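Format: 1536-well format; test system: GST-NR2E3 and biotin-RetCOR proteins; read-out basis: percent inhibition of TR-FRET ratio; timing: 5 h incubation at 4 °C; detection: time-resolved FRET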
Rev-erbA mod = modulators of Rev-erb alpha DNA binding, primary screen, biochemical, FITC-DNA, fluorescence polarization, uHTS; Nuclear receptor subfamily 1 group D member 1 (Homo sapiens), P20393; Rev-erbα–FITC-DNA binding, 90 min; activity, % at 10 µM; 370,000 tested, 0.79% active; AID 1259318, 2017;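 active means activity above about 14%, limit read from the data; passing the limit was not always enough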;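 further: 0% = DMSO wells with 35 nM protein and 100% = DMSO wells with 750 nM protein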
NR2E3 ag conf = NR2E3 agonist confirmation in cells, cell-based, luminescence, CHO-S two-hybrid. 2,300 tested, 51% active. inhibition, % at 3.98 µM. AID 624378, 2012. shares compounds with NR2E3 ag-1. CHO-S mammalian two-hybrid NR2E3-NCOR, luciferase luminescence;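 active means average inhibition above a cutoff equal to the mean inhibition of all tested compounds plus one SD, cut at about 70% in these data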;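 further: 0% = DMSO in NR2E3 cells and 100% = DMSO in cells lacking NR2E3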
GAL4-VP16 luc = GAL4-VP16 reporter modulators, confirmation, counter-screen for NR2E3 agonist project, cell-based, luminescence, CHO-S, high throughput; shares compounds with NR2E3 ag-1; CHO-S GAL4-VP16 luciferase reporter; inhibition, % at 3.98 µM; 2,300 tested, 29% active;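 active means mean inhibition above a cutoff equal to the average over all tested compounds plus one standard deviation, cut at about 70% in these data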;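 further: luciferase from a UAS reporter driven by GAL4-VP16 transactivation; 0% = DMSO with VP16-transfected cells and 100% = DMSO with cells lacking VP16; higher means less reporter light so more repression of VP16 activity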
Active calls of the source: *; i = inactive; x = no result given.

SMILES	Neddyl block	NR2E3 ag-1	PG9 binder	NR2E3 ag-2	Rev-erbA mod	NR2E3 ag conf	GAL4-VP16 luc
COc1ccc(CCNC(=O)CCC(=O)Nc2ccc3nc(N4CCN(C)CC4)cc(C)c3c2)cc1OC	i	-30.7	-0.9	-1.6	-6.0	x	x
C1CCC(NC2=NCCO2)CC1	i	-23.4	-1.0	x	1.7	x	x
CCC(C)Sc1ccc(-c2nc3cnccn3c2NC2CCCCC2)cc1 (centres undefined)	i	-23.3	4.9	0.6	12.2	x	x
COc1cccc(OCc2cc(C(=O)N3CCC(c4ccncc4)CC3)no2)c1	i	85.4*	0.2	0.2	0.9	89.5*	80.4*
CC(=O)Nc1ccccc1OCC(=O)c1cc(C)n(Cc2cccs2)c1C	i	90.2*	2.5	-0.1	1.9	93.0*	72.5*
Cc1cc(C)n2nc(SCC(=O)c3cc(C)n(-c4cc(C)on4)c3C)nc2n1	i	91.7*	-1.4	2.1	-0.9	93.9*	81.4*
Cc1ccc(C(=O)C2CCN(C(=O)c3ccc(C)cc3)CC2)cc1	i	54.5	-0.7	-1.6	0.2	31.6	27.2
C=CCn1c(-c2ccccn2)n[nH]c1=S	i	-14.1	-0.8	x	-3.3	x	x
CC(=O)Nc1ccc(S(=O)(=O)N(C)CC(=O)OCC(=O)N2CCCC2=O)cc1	i	-31.7	-1.6	-4.0	0.5	x	x
NC(=O)C1CCN(c2ccnc(Cl)n2)CC1	x	x	x	x	-3.2	x	x
OCCN1CCN(c2ncnc3ccc(Br)cc23)CC1	i	-29.7	-0.6	0.2	-4.1	x	x
CC(C)CC(=O)NC(=S)Nc1ccc(N2CCN(C(=O)c3cccs3)CC2)cc1	i	64.9	-0.7	-0.2	2.0	85.0*	67.6
Cn1nc(CC(=O)Nc2ccc(N3CCN(C(=O)OC(C)(C)C)CC3)cc2)c2ccccc2c1=O	i	75.7*	-0.4	-3.0	-4.1	90.1*	79.1*
C=CCn1c(C)cc(C(=O)CN2C(=O)c3ccccc3S2(=O)=O)c1C	i	55.6	x	1.9	x	76.4*	33.7
O=C(Cc1ccccc1)NNc1ccc2ccccc2c1	i	49.7	-1.2	-2.4	2.8	52.6	5.1
O=C(CC1C(=O)NCCN1Cc1ccccc1)NC1CCCCC1 (centres undefined)	i	-1.3	0.2	x	-1.0	x	x
CSc1ccc(C(=O)C2CCCN(C(=O)CCc3c(C)nn(C)c3C)C2)cc1 (centres undefined)	i	56.4	-0.3	3.2	-1.6	45.2	43.2
O=C(NCCc1ccccc1)c1ccc2c(c1)OCCCO2	i	87.4*	-1.8	0.7	-1.1	66.0	57.2
CC(C)c1cc(C(C)C)c(S(=O)(=O)N2CCC(c3cn4ccccc4n3)CC2)c(C(C)C)c1	x	x	x	x	8.1	x	x
COC(=O)[C@]12C[C@H](CC(=O)N3CCCCC3)C(=O)N(CCc3ccc(OC)c(OC)c3)C1=C[C@H](C1CCCC1)O[C@@H]2C	x	x	x	x	-2.2	x	x
COc1cc2c(cc1OC)-c1cc(Nc3ccc4c(c3)OCCO4)nc(=O)n1CC2	i	55.0	-3.5	3.4	-0.6	28.4	-11.6
COc1ccc(S(=O)(=O)N2CCCCCC2)cc1C(=O)Nc1cc(C)ccn1	i	0.6	1.9	3.0	1.6	x	x
O=C1C(=O)c2cccnc2-c2ncccc21	i	71.6*	-1.5	x	-1.6	89.0*	38.7
COC(=O)C1CN(Cc2cn(Cc3ccc(OC)cc3)nn2)CCS(=O)(=O)N1Cc1ccc(Cl)cc1 (centres undefined)	x	x	x	x	-3.7	x	x
